Pf Dd2 inh – P. falciparum Dd2 growth inhibitors, primary screen, SYBR Green fluorescence, single dose replicates. 72 h; active compounds read low. AID 1159554, 2015. activity change, % at 10 µM. actives 2.3% (n = 94,000); in the data active = activity change below about -80%; inconclusive = no clear call, values can overlap the other calls
GASC1 inh – inhibitors of GASC-1 (KDM4C) histone demethylase, primary screen, biochemical, single concentration HTS; Lysine-specific demethylase 4C (Homo sapiens), Q9H3R0; GST-KDM4C 2-372, H3K9me3 peptide, LANCE TR-FRET; inhibition, % at 12.5 µM; actives 0.15% (n = 96,000); AID 720574, 2013;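 active = mean replicate inhibition above about 25%, with at least 55% of replicates also reaching it, limit read from the data, passing the limit was not always enough; inconclusive = only one of those two conditions met; inactive = neither condition met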
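Assay system: GST-GASC-1 enzyme fragment 2-372 | Amount: 10 nM enzyme | Medium: HEPES buffer, pH 7.5, plus ascorbate | Reagent: H3K9me3 peptide substrate, Fe(II), 2-oxoglutarate | Doses: Single-point compound screen | Incubation: 30 min demethylation and 1 h detection at room temperature | Measured by: LANCE TR-FRET, excitation 340 nm, emissions 618 and 671 nm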
T cruzi growth-1 – T. cruzi intracellular proliferation inhibitors, primary screen, cell-based, beta-gal Tulahuen parasites, NIH3T3 host, luminescence | T. cruzi beta-gal in NIH3T3, GalScreen luminescence, 90 h | inhibition, % at 8.34 µM | actives 5.9% (n = 77,000) | AID 624255, 2012;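 active = mean inhibition above about 93%, with at least 55% of replicates each passing it, limit read from the data, passing the limit was not always enough; inconclusive = only one of those two conditions holds; inactive = neither condition holds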
IDH1 mut inh – inhibitors of IDH1 R132H reductase, primary screen, biochemical, plate reader, single point; diaphorase/resazurin fluorescence, 60 min; inhibition, % at 10 µM; actives 0.18% (n = 70,000); AID 624101, 2012; in the data active = inhibition above about 34%; inconclusive = no clear call, values can overlap the other calls; inactive = below about 11%;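 note: 0% = DMSO and 100% = no enzyme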
Target sequence (O75874 whole entry R132H): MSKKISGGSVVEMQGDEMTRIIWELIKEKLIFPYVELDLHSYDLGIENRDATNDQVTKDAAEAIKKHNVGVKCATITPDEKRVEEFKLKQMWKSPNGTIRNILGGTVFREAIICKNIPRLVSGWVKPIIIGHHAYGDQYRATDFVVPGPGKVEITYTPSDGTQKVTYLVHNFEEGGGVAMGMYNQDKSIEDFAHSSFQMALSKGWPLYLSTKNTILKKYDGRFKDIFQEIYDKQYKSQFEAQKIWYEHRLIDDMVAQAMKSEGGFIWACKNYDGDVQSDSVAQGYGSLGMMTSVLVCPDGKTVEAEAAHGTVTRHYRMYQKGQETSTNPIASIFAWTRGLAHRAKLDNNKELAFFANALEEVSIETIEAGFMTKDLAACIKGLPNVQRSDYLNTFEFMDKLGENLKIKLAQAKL
T cruzi growth-2 – T. cruzi intracellular proliferation inhibitors, confirmation, cell-based, NIH3T3 host, beta-gal parasite, luminescence, cherry-pick; shares compounds with T cruzi growth-1; T. cruzi beta-gal in NIH3T3, GalScreen luminescence, 90 h; inhibition, % at 8.35 µM; actives 72% (n = 5,600);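 active = mean replicate inhibition above about 95% and at least 55% of replicates individually reaching it, limit read from the data; inconclusive = only one of the two criteria is met; inactive = neither criterion is met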
T cruzi growth-3 – inhibitors of intracellular T. cruzi replication, confirmation, NIH3T3 host cells, beta-gal parasites, cherry-pick, set 2. T. cruzi beta-gal in NIH3T3, GalScreen luminescence, 90 h. AID 651740, 2012. shares compounds with T cruzi growth-1. actives 21% (n = 5,600). inhibition, % at 2.09 µM;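 active = mean inhibition above about 95%, with at least 55% of replicates also reaching it, limit read from the data; inconclusive = meets just one of the two conditions; inactive = meets neither condition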;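 note: plate controls were neutral control median for no effect and positive control median for full effect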
3T3 cytotox – cytotoxicity in mouse NIH/3T3 fibroblasts, confirmation, cytotoxicity control for T. cruzi proliferation inhibitor project, cell-based, cherry-pick, single point; actives 14% (n = 5,600); cytotoxicity (signal decrease), % at 8.35 µM; NIH/3T3 viability, CellTiter-Glo ATP luminescence, 90 h; shares compounds with T cruzi growth-1;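 active = mean signal decrease across replicates above about 35% based on untreated-well scatter, with enough replicates individually passing, limit read from the data; inconclusive = no rule stated though some were filed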;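 note: 0% = median of neutral control wells and 100% = median of positive control wells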
NIH3T3 tox 2 – NIH/3T3 fibroblast cytotoxicity, confirmation, cytotoxicity control, cell-based, cherry-pick, single point, set 2. inhibition, % at 24.9 µM. AID 651744, 2012. NIH/3T3 viability, CellTiter-Glo ATP luminescence, 90 h. shares compounds with T cruzi growth-1. actives 56% (n = 5,600);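 active = mean loss of cell viability signal at or above a set limit, and enough replicates individually reaching it; inconclusive = meets only the mean limit or only the replicate share; inactive = meets neither condition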;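 note: 0% = median of neutral control wells and 100% = median of positive control wells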
* marks the source's active call; other numbers are inactive results; ? = inconclusive; / = no result given; + = active, no number; ! = not active in a repeat. Compounds with a hit are over-represented: about 5.8% of the library has one in this group of screens.

SMILES	Pf Dd2 inh	GASC1 inh	T cruzi growth-1	IDH1 mut inh	T cruzi growth-2	T cruzi growth-3	3T3 cytotox	NIH3T3 tox 2
O=C(Nc1cccc(NS(=O)(=O)c2cccc([N+](=O)[O-])c2)c1)c1cccs1	/	/	/	-1	/	/	/	/
CN1c2ccc(-c3ccccc3F)cc2[C@@H]2[C@@H](CCN2S(=O)(=O)c2ccc(F)cc2)[C@H]1CO	4	0	108*	/	111*	91	?	49*
C[C@@H]1CN([C@H](C)CO)C(=O)c2cc(C#Cc3ccccc3F)cnc2O[C@@H]1CN(C)S(=O)(=O)c1ccccc1F	-40	-2	106*!	0	107*	69	55*	54*
COc1ccc(-c2ccc3c(c2)[C@H]2[C@H](CCN2S(=O)(=O)c2ccccc2C)[C@H](CO)N3C)cc1	-54	1	35	/	/	/	/	/
COCC(=O)Nc1ccc2c(c1)[C@@H]1C[C@@H](CC(=O)NCc3ccc(-c4ccccc4)cc3)O[C@@H](CO)[C@@H]1O2	-9	2	?	-1	35	-43	37*	23
COc1ccc(C#Cc2ccc([C@@H]3[C@H]4CN(C(=O)c5ccncc5)CCCCN4[C@H]3CO)cc2)cc1	-27	-1	89	/	/	/	/	/
CCC(=O)N1CCC2(CC1)CN(C(=O)c1ccccn1)[C@@H](CO)c1c2c2ccc(OC)cc2n1C	-2	/	/	/	/	/	/	/
CC(C)CC#Cc1cnc2c(c1)C(=O)N([C@H](C)CO)C[C@H](C)[C@H](CN(C)Cc1cccc(F)c1)O2	-54	-1	?	-1	107*	34	-6	14
C[C@H](CO)N1C[C@H](C)[C@H](CN(C)S(=O)(=O)c2cccs2)OCCCC[C@H](C)Oc2ccc(NC(=O)Nc3ccc(F)cc3)cc2C1=O	-28	-1	92	2	/	/	/	/
C[C@H](CO)N1C[C@H](C)[C@@H](CN(C)Cc2ccc(Cl)c(Cl)c2)Oc2ccc(NC(=O)Nc3cccc4ccccc34)cc2C1=O	-20	-1	93	/	/	/	/	/
CC(C)NC(=O)Nc1cccc2c1O[C@H](CN(C)Cc1ccc(Oc3ccccc3)cc1)[C@H](C)CN([C@@H](C)CO)C2=O	-71	-1	54	-1	/	/	/	/
C[C@@H]1CN([C@@H](C)CO)S(=O)(=O)c2ccc(-c3ccccc3F)cc2O[C@H]1CN(C)Cc1cccnc1	-68	4	101*	26	101*	97*	56*	95*
Cc1ccccc1-c1ccc([C@H]2[C@H](CO)N3CCCCN(C(=O)CN4CCOCC4)C[C@@H]23)cc1	-4	-1	102*	/	87	70	14	23
C[C@H](CO)N1C[C@H](C)[C@H](CN(C)Cc2ccccc2)Oc2ccc(NC(=O)CCCCCC(=O)Nc3ccccc3N)cc2CC1=O	-50	-1	45	0	/	/	/	/
CC(C)C#Cc1ccc2c(c1)O[C@H](CN(C)C(=O)C1CCC1)[C@@H](C)CN([C@H](C)CO)S2(=O)=O	-27	-1	113*	-5	98*	75	24	28*
CN(C)C(=O)[C@@H]1[C@@H](CO)[C@@H]2Cn3c(ccc(C4=CCCCC4)c3=O)[C@@H]2N1Cc1ccccn1	/	1	+	/	-5	6	3	39*
C[C@H]1CN([C@@H](C)CO)S(=O)(=O)c2ccc(-c3ccncc3)cc2O[C@H]1CN(C)Cc1ccccc1	-35	5	82	1	/	/	/	/
N#C[C@@H]1[C@H](c2ccc(C#CC3CCCC3)cc2)[C@@H](CO)N1C(=O)c1cccc(F)c1	-55	2	/	/	/	/	/	/
C[C@H](CO)N1C[C@H](C)[C@@H](CN(C)C(=O)c2ccccc2F)Oc2ncc(C#Cc3cccc(F)c3)cc2C1=O	-87*	-1	99*	1	103*	36	-11	-10
Cc1ccc(S(=O)(=O)Nc2ccc3c(c2)C(=O)N([C@@H](C)CO)C[C@@H](C)[C@H](CN(C)S(=O)(=O)c2ccccc2)OCCCC[C@H](C)O3)cc1	-27	0	57	/	/	/	/	/
C[C@@H]1CN([C@H](C)CO)S(=O)(=O)c2ccc(C#CC(C)(C)O)cc2O[C@H]1CN(C)Cc1ccccc1	-23	/	75	/	/	/	/	/
CC(C)NC(=O)N1CCCCN2[C@H](CO)[C@@H](c3ccc(C#Cc4ccccc4)cc3)[C@H]2C1	-2	-2	103*	/	101*	72	23	102*
CC(C)NC(=O)Nc1ccc2c(c1)C(=O)N([C@H](C)CO)C[C@@H](C)[C@H](CN(C)C(=O)NC1CCCCC1)OCCCC[C@@H](C)O2	-41	-2	96*	/	93	41	5	6
COc1ccc(CN(C)C[C@H]2OCCCC[C@H](C)Oc3ccc(NC(=O)Nc4ccc5c(c4)OCO5)cc3C(=O)N([C@H](C)CO)C[C@H]2C)cc1	-75	2	105*	/	?	?	22	78*
Cc1ccccc1S(=O)(=O)N1CC[C@@H]2[C@H]1c1cc(C#Cc3ccccc3)ccc1N[C@@H]2CO	-31	-1	15	/	/	/	/	/
CCCC#Cc1ccc([C@H]2[C@@H](C#N)N(C(=O)C3CC3)[C@H]2CO)cc1	-38	0	?	/	?	?	6	41*
C[C@H](CO)N1C[C@H](C)[C@H](CN(C)C(=O)Cc2ccccc2)OCc2ccccc2-c2c(n(C)c3ccccc23)C1=O	-73	-1	3	0	/	/	/	/
CCCN1C[C@@H](C)[C@@H](OC)CN(C)C(=O)c2cc(NC(=O)C3CC3)ccc2OC[C@H]1C	/	-2	/	0	/	/	/	/
Cc1ccc(-c2ccc3c(c2)O[C@@H](CN(C)Cc2cccnc2)[C@@H](C)CN([C@@H](C)CO)S3(=O)=O)cc1	-80	2	102*	8	92	81	52*	94*

Screening results as filed in PubChem.
